Source: PMC6988732 (The Biochemical journal, 2013)
Numbering of substitutions follows the chain as printed. Several values for one entry are separate records, joined by “and”; a condition that tells them apart may be missing. Identical values can stand only once.

Tests used:
full-length PKCθ L255G = full-length PKCθ L255G (Mus musculus, UniProt Q02111, L255G); test: Membrane translocation in HEK-293 cells; format: cell-based; conditions: 250 nM DOG, 2 h
PKCθC1B L255G = target: T1, PKCθC1B L255G (Mus musculus, UniProt Q02111, L255G); test: [3H]PDBu binding assay; conditions: for reduction in binding affinity compared with the wild-type: L255G vs wild-type PKCθC1B (Kd for PDBu, Ki for DOG/SAG); for Ki/Kd / Ki: PKCθ C1B L255G; for Ki/Kd: Ki of the diacylglycerol over Kd of PDBu; for Ki: competition of [3H]PDBu binding, mean ± S.E.M.
T1 sequence (Q02111 232-281 L255G): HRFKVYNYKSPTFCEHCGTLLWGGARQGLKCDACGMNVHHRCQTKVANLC
Outline: (§1)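 GST-cleaved mouse PKCθ C1B (residues 232–281), E. coli-expressed, affinity/gel-filtration purified. PEG-precipitation [3H]PDBu binding; Kd from saturable plus linear non-specific fit. Ki: [3H]PDBu at 2–5-fold each construct's Kd, DOG or SAG 1–100000 nM, dried from chloroform with phospholipid, sonicated. PS dependence: total phospholipid 100 μg/ml, PS 0–100%, remainder PC, relative to 100% PS. Means ± S.E.M., three independent experiments.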

PKCθC1B Y239A = target: T2, PKCθC1B Y239A (Mus musculus, UniProt Q02111, Y239A); test: [3H]PDBu binding assay; conditions: for Ki/Kd / Ki: PKCθ C1B Y239A; for Ki/Kd: Ki of the diacylglycerol over Kd of PDBu; for Ki: competition of [3H]PDBu binding, mean ± S.E.M.; for reduction in binding affinity compared with the wild-type: Y239A vs wild-type PKCθC1B (Kd for PDBu, Ki for DOG/SAG)
T2 sequence (Q02111 232-281 Y239A): T1 sequence (Q02111 232-281 L255G) with Y8A, G24L
Outline: as §1

PKCθC1B T243A = target: T3, PKCθC1B T243A (Mus musculus, UniProt Q02111, T243A); test: [3H]PDBu binding assay; conditions: for Ki/Kd / Ki: PKCθ C1B T243A; for Ki/Kd: Ki of the diacylglycerol over Kd of PDBu; for Ki: competition of [3H]PDBu binding, mean ± S.E.M.; for reduction in binding affinity compared with the wild-type: T243A vs wild-type PKCθC1B (Kd for PDBu, Ki for DOG/SAG)
T3 sequence (Q02111 232-281 T243A): T1 sequence (Q02111 232-281 L255G) with T12A, G24L
Outline: as §1

PKCθC1B W253G = target: T4, PKCθC1B W253G (Mus musculus, UniProt Q02111, W253G); test: [3H]PDBu binding assay; conditions: for Ki/Kd / Ki: PKCθ C1B W253G; for Ki/Kd: Ki of the diacylglycerol over Kd of PDBu; for Ki: competition of [3H]PDBu binding, mean ± S.E.M.; for reduction in binding affinity compared with the wild-type: W253G vs wild-type PKCθC1B (Kd for PDBu, Ki for DOG/SAG)
T4 sequence (Q02111 232-281 W253G): T1 sequence (Q02111 232-281 L255G) with W22G, G24L

full-length PKCθ Q258G = full-length PKCθ Q258G (Mus musculus, UniProt Q02111, Q258G); test: Membrane translocation in HEK-293 cells; format: cell-based; conditions: 250 nM DOG, 2 h
full-length PKCθ Q258G, sequence (Q02111 whole entry Q258G): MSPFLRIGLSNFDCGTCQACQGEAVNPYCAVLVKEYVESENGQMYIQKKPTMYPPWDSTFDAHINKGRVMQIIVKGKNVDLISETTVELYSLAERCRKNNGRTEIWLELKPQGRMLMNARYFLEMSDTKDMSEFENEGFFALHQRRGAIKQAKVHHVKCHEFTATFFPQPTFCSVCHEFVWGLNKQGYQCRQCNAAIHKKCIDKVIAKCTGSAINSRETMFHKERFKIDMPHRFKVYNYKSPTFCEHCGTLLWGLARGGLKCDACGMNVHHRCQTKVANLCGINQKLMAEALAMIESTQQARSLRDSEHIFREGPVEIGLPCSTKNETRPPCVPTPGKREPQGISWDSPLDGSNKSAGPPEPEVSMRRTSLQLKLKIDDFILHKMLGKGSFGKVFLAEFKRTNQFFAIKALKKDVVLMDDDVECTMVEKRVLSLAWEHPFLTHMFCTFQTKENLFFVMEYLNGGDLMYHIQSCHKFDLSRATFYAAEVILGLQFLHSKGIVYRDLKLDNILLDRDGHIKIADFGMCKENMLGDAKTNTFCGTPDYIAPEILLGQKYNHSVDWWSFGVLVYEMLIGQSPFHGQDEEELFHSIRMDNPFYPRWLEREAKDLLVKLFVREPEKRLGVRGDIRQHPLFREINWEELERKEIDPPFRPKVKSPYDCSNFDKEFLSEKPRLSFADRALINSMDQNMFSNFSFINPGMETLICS

full-length PKCθ T243A = full-length PKCθ T243A (Mus musculus, UniProt Q02111, T243A); test: Membrane translocation in HEK-293 cells; format: cell-based; conditions: 250 nM DOG, 2 h
full-length PKCθ T243A, sequence (Q02111 whole entry T243A): as the sequence (Q02111 whole entry Q258G) above, with T243A, G258Q counted along it

full-length PKCθ Y239A = full-length PKCθ Y239A (Mus musculus, UniProt Q02111, Y239A); test: Membrane translocation in HEK-293 cells; format: cell-based; conditions: 250 nM DOG, 2 h
full-length PKCθ Y239A, sequence (Q02111 whole entry Y239A): as the sequence (Q02111 whole entry Q258G) above, with Y239A, G258Q counted along it

full-length PKCθ W253G = full-length PKCθ W253G (Mus musculus, UniProt Q02111, W253G); test: Membrane translocation in HEK-293 cells; format: cell-based; conditions: 250 nM DOG, 2 h
full-length PKCθ W253G, sequence (Q02111 whole entry W253G): as the sequence (Q02111 whole entry Q258G) above, with W253G, G258Q counted along it

PKCθC1B wild-type = target: T5, PKCθC1B wild-type (Mus musculus, UniProt Q02111); test: [3H]PDBu binding assay; conditions: for Ki/Kd / Ki: PKCθ C1B WT; for Ki/Kd: Ki of the diacylglycerol over Kd of PDBu; for Ki: competition of [3H]PDBu binding, mean ± S.E.M.
T5 sequence (Q02111 232-281): T1 sequence (Q02111 232-281 L255G) with G24L
Outline: as §1

PKCθC1B Q258G = target: T6, PKCθC1B Q258G (Mus musculus, UniProt Q02111, Q258G); test: [3H]PDBu binding assay; conditions: for Ki/Kd / Ki: PKCθ C1B Q258G; for Ki/Kd: Ki of the diacylglycerol over Kd of PDBu; for Ki: competition of [3H]PDBu binding, mean ± S.E.M.; for reduction in binding affinity compared with the wild-type: Q258G vs wild-type PKCθC1B (Kd for PDBu, Ki for DOG/SAG)
T6 sequence (Q02111 232-281 Q258G): T1 sequence (Q02111 232-281 L255G) with G24L, Q27G
Outline: as §1

full-length PKCθ L255G, sequence (Q02111 whole entry L255G): as the sequence (Q02111 whole entry Q258G) above, with L255G, G258Q counted along it

SMILES	reduction in binding affinity compared with the wild-type (PKCθC1B L255G) [fold]	Ki/Kd (PKCθC1B L255G)	Ki (PKCθC1B L255G) [nM]	Ki/Kd (PKCθC1B Y239A)	Ki (PKCθC1B Y239A) [nM]	reduction in binding affinity compared with the wild-type (PKCθC1B Y239A) [fold]	Ki/Kd (PKCθC1B T243A)	Ki (PKCθC1B T243A) [nM]	reduction in binding affinity compared with the wild-type (PKCθC1B T243A) [fold]	Ki/Kd (PKCθC1B W253G)	Ki (PKCθC1B W253G) [nM]	reduction in binding affinity compared with the wild-type (PKCθC1B W253G)	Ki/Kd (PKCθC1B wild-type)	Ki (PKCθC1B wild-type) [nM]	Ki/Kd (PKCθC1B Q258G)	Ki (PKCθC1B Q258G) [nM]	reduction in binding affinity compared with the wild-type (PKCθC1B Q258G) [fold]	also measured
CCCCCCCC(=O)OC[C@H](CO)OC(=O)CCCCCCC [DOG, sn-1,2-dioctanoylglycerol]	4.72	17	76 ± 24	26	86 ± 15	5.34	34	21.5 ± 1.8	1.34	159	470 ± 69	29.2 fold and 29 fold	41	16.1 ± 0.7	3	1840 ± 320	114	reduction in membrane translocation compared with the wild-type (full-length PKCθ L255G): 15.4%; greater loss of affinity for DOG than for PDBu caused by W253G (PKCθC1B W253G; W253G vs wild-type): 4 fold; reduction in membrane translocation compared with the wild-type (full-length PKCθ Q258G): 15.9%; reduction in membrane translocation compared with the wild-type (full-length PKCθ T243A): 8.98%; reduction in membrane translocation compared with the wild-type (full-length PKCθ Y239A): 12.0%; reduction in membrane translocation compared with the wild-type (full-length PKCθ W253G): 5.9%
CCCCC/C=C\C/C=C\C/C=C\C/C=C\CCCC(=O)OC(CO)COC(=O)CCCCCCCCCCCCCCCCC (centres unmarked) [SAG, sn-1-stearoyl 2-arachidonyl glycerol]	8.16	16	71 ± 10	11	35.1 ± 5.1	4.13	9	5.5 ± 1.5	0.63	92	271 ± 22	31.1 fold and 31 fold	22	8.7 ± 2	3	2260 ± 330	260	stronger binding affinity for SAG than for DOG (PKCθC1B wild-type; C1B domain of PKCθ): 2 fold
